Reference: ChEMBL document CHEMBL1145131, “Structure-based design, synthesis, and biological evaluation of irreversible human rhinovirus 3C protease inhibitors. 8. Pharmacological optimization of orally bioavailable 2-pyridone-containing peptidomimetics” (J Med Chem, 2003)
Converted amounts (≈) assume the structure as drawn.

What was measured:
[1] = Compound was tested for plasma concentration in CM-monkeys 7 hours after oral administration (50 mg/kg); assay type: ADME, organism-based, Macaca fascicularis; conditions: cynomolgus monkey
Method in brief: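 Male CM-monkeys (BW ~3.9 kg, n = 3), single oral dose of 50 mg/kg in 80:20 propylene glycol:sterile water at 15.0 mg/mL. Blood sampled periodically up to 24 h post-dose. Plasma concentration at 7 h measured by LCMS. Parameters from noncompartmental analysis of individual concentration-time data.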

[2] = Compound was tested in vitro for loss of compound after 30 min exposure to liver microsomes of human at 25 uM concentration; assay type: ADME, organism-based; conditions: read-out: Metabolism
Method in brief: (§1)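 Pooled liver microsomes (dog, monkey or human; 1 mg/mL, 6–8 livers) with 2 mM NADPH in 100 mM potassium phosphate, pH 7.4, preincubated 1 min at 37 °C. Started with 25 μM compound, run 30 min, quenched with acetonitrile. Time-zero controls quenched before compound addition. Remaining compound by reversed-phase HPLC at 215 nm. Reported as % metabolized.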

[3] = Compound was tested in vitro for loss of compound after 30 min exposure to liver microsomes of dog at 25 uM concentration; assay type: ADME, organism-based, Canis lupus familiaris; conditions: read-out: Metabolism; method in brief: as §1
[4] = Compound was tested in vitro for loss of compound after 2 hours exposure to hepatocytes of human at 25 uM concentration; assay type: ADME, organism-based, Hepatocyte; conditions: read-out: Metabolism
Caco-2 = conditions: Homo sapiens
[5] = Compound was tested in vitro for loss of compound after 2 hours exposure to hepatocytes of dog at 25 uM concentration; assay type: ADME, organism-based, Canis lupus familiaris, Hepatocyte; conditions: read-out: Metabolism
[6] = Thermodynamic aqueous solubility was determined; assay type: physicochemical; conditions: buffer
Method in brief: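 1–2 mg compound stirred in 1 mL of pH 7.0, 50 mM phosphate buffer at room temperature for 4 h. Filtered through a 0.45 μm filter. Filtrate concentration determined by HPLC against a standard of known concentration.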

Canis familiaris = species: Canis familiaris; assay: Compound was tested for plasma protein binding of dog; assay type: ADME, organism-based, Canis lupus familiaris
Method in brief: (§2)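 Ultrafiltration binding. Compound added from 1 mM and 0.1 mM stocks into heparinized dog or human plasma or pH 7.4 phosphate buffer, giving final 1 and 10 μM. Incubated 1 h at 37 °C, then centrifugal ultrafiltration. Filtrate and whole plasma quantified by LCMS with internal standard. % free = filtrate/whole plasma × 100. Three replicates per species per concentration.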

Enterovirus [7] = assay: In vitro anti-rhinoviral activity against human rhinovirus serotypes 2,3,9,14,16,25 and 39; assay type: functional, organism-based
[8] = Compound was tested for human plasma protein binding; assay type: ADME, cell-free; method in brief: as §2
[9] = target: T1, Human rhinovirus A protease (Human rhinovirus sp.) (UniProt Q4U254);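 further: inhibition of the human rhinovirus 3C protease enzyme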
T1 sequence (whole entry): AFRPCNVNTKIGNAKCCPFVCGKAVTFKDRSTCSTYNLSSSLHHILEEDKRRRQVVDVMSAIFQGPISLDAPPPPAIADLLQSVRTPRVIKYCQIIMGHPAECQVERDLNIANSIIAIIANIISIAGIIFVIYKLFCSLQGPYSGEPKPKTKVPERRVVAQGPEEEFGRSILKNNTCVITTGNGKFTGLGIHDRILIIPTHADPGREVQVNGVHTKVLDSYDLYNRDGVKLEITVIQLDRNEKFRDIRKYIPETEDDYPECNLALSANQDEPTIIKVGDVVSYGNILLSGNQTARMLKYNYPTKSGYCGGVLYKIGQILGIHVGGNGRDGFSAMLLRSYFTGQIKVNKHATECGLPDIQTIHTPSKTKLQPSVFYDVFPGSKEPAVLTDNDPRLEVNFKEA

[10] = Compound was tested in vitro for loss of compound after 2 hours exposure to hepatocytes of monkey at 25 uM concentration; assay type: ADME, cell-based, Hepatocyte; conditions: simiiformes, read-out: Metabolism
[11] = Half-life upon exposure to human plasma; assay type: ADME, organism-based
Method in brief: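 Pooled heparinized human plasma (10 donors) or 100 mM potassium phosphate pH 7.4 buffer (n = 3 each), spiked to final 25 μM compound from acetonitrile stock. Incubated at 37 °C for 1–3 h with regular sampling. Protein precipitated with acetonitrile, then LC quantification against a 0.05–40 μg/mL standard curve. Half-life by linear regression of mean concentration-time data.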

[12] = Compound was tested for plasma concentration in dogs 7 hours after oral administration (30 mg/kg); assay type: ADME, organism-based, Canis lupus familiaris; conditions: dog
Method in brief: (§3)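 Male beagle dogs (BW ~9.3 kg, n = 3), single oral dose of 30 mg/kg. Vehicle was 80:20 propylene glycol:sterile water (15.0 mg/mL) or, in some studies, a 0.5% carboxymethyl cellulose suspension. Blood sampled up to 24 h. Plasma level at 7 h determined by LCMS. Noncompartmental analysis of individual concentration-time profiles.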

[13] = Compound was tested for plasma concentration in dogs 7 hours after oral administration (30 mg/kg) in experiment 1; assay type: ADME, organism-based, Canis lupus familiaris; conditions: dog; method in brief: as §3
[14] = Compound was tested for plasma concentration in dogs 7 hours after oral administration (30 mg/kg) in experiment 2; assay type: ADME, organism-based, Canis lupus familiaris; conditions: dog; method in brief: as §3
[15] = Compound was tested in vitro for loss of compound after 2 hours exposure to hepatocytes of monkey at 5 uM concentration; assay type: ADME, cell-based, Hepatocyte; conditions: simiiformes, read-out: Metabolism
[16] = Compound was tested in vitro for loss of compound after 30 min exposure to liver microsomes of monkey at 25 uM concentration; assay type: ADME, Microsome; conditions: simiiformes, read-out: Metabolism; method in brief: as §1
Enterovirus [17] = assay: In vitro antirhinoviral activity against human rhinovirus serotypes 9,14 and 25; assay type: functional, organism-based
Enterovirus [18] = assay: In vitro antirhinoviral activity against human rhinovirus serotypes 2, 3, 9, 14, 16 and 39 (mean)
Enterovirus [19] = assay: In vitro antirhinoviral activity mean against human rhinovirus serotypes 2, 3, 9, 14, 16 and 25

SMILES	metabolised at 0.5 h, 25 µM [2] [%]	metabolised at 0.5 h, 25 µM [3] [%]	Papp (Caco-2)	solubility thermodynamic [6] [µg/mL]	EC50 (Enterovirus [7]) [µM]	K obs / 1 [9] [M⁻¹ s⁻¹]	half-life [11] [h]	further results
C#CC[C@@H](C(=O)N[C@H](/C=C/C(=O)OCc1ccccc1)C[C@@H]1CCNC1=O)n1cccc(NC(=O)c2cc(C)on2)c1=O	52	67	18 10e-6 cm s-1	22 (≈ 37.6 µM)	0.036	300000	4.3	concentration at 7 h [1]: 3 nM; metabolised at 2 h, 25 µM [4]: 51%; metabolised at 2 h, 25 µM [5]: 61%; Free (Canis familiaris): 25%; Free [8]: 13%; metabolised at 2 h, 25 µM [10]: 69%; concentration at 7 h [12]: 563 nM
CCOC(=O)/C=C/[C@H](C[C@@H]1CCNC1=O)NC(=O)[C@H](CC)n1cccc(NC(=O)c2cc(C)on2)c1=O	61	37	5 10e-6 cm s-1	38 (≈ 74 µM)	0.047	170000	5.6	concentration at 7 h [1]: 896 nM; concentration at 7 h [13]: 682 nM; metabolised at 2 h, 25 µM [4]: 82%; metabolised at 2 h, 25 µM [5]: 14%; concentration at 7 h [14]: < 10 nM; metabolised at 2 h, 5 µM [15]: 76%; metabolised at 0.5 h, 25 µM [16]: 61%
CC[C@@H](C(=O)N[C@H](/C=C/C(=O)OC1CCCCCC1)C[C@@H]1CCNC1=O)n1cccc(NC(=O)c2cc(C)on2)c1=O	–	–	–	–	–	15000	–	–
C#CC[C@@H](C(=O)N[C@H](/C=C(\C)C(=O)OCC)C[C@@H]1CCNC1=O)n1cccc(NC(=O)c2cc(C)on2)c1=O	–	–	–	–	1.46	12500	–	–
CC[C@@H](C(=O)N[C@H](/C=C/C(=O)OC1CCCCC1)C[C@@H]1CCNC1=O)n1cccc(NC(=O)c2cc(C)on2)c1=O	–	–	–	–	–	23000	–	EC50 (Enterovirus [17]): 0.313 µM
C#CC[C@@H](C(=O)N[C@H](/C=C/C(=O)OC1CCCC1)C[C@@H]1CCNC1=O)n1cccc(NC(=O)c2cc(C)on2)c1=O	59	76	36 10e-6 cm s-1	15 (≈ 26.6 µM)	0.174	186000	12.5	Free (Canis familiaris): 20%; Free [8]: 7%; concentration at 7 h [12]: 160 nM
CC[C@@H](C(=O)N[C@H](/C=C/C(=O)OC(C)(C)C)C[C@@H]1CCNC1=O)n1cccc(NC(=O)c2cc(C)on2)c1=O	–	–	–	–	0.405	45100	–	–
C#CC[C@@H](C(=O)N[C@H](/C=C/C(=O)OC1CCCCCC1)C[C@@H]1CCNC1=O)n1cccc(NC(=O)c2cc(C)on2)c1=O	–	–	–	–	–	47000	–	EC50 (Enterovirus [17]): 0.812 µM
CCOC(=O)c1ccc(OCCC2CCN(c3ccc(C)nn3)CC2)cc1 [PIRODAVIR]	–	–	–	–	–	–	–	EC50 (Enterovirus [18]): 0.031 µM
CCOC(=O)/C=C/[C@H](C[C@@H]1CCNC1=O)NC(=O)[C@H](Cc1ccc(F)c(F)c1)n1cccc(NC(=O)c2cc(C)on2)c1=O	81	57	35 10e-6 cm s-1	25 (≈ 40.9 µM)	0.011	–	1.4	metabolised at 2 h, 25 µM [4]: 94%
C#CC[C@@H](C(=O)N[C@H](/C=C/C(=O)OC(C)C)C[C@@H]1CCNC1=O)n1cccc(NC(=O)c2cc(C)on2)c1=O	–	–	–	–	–	100000	–	EC50 (Enterovirus [19]): 0.174 µM
